# Bioassay records: PubChem, SRMLSC
# Yeast lifespan up: yeast lifespan extension; S. cerevisiae growth with nicotinamide, OD615; deaD strain in restrictive glucose medium; inhibition of the nicotinamide effect, % at 10 µM; 0.68% of 130,000 active;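 active = inhibition above a set limit, placed 3 SD over the median of all compounds, cut at about 26% in these data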;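 note: 0% = nicotinamide-treated wells and 100% = cells grown without nicotinamide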
#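 System: Modified budding yeast, DeaD strain | Buffer or medium: Restrictive glucose medium | Also added: 1.5 mM nicotinamide | Doses: 10 µM single point, 0.25% DMSO | Schedule: 48 h compound exposure at 30 °C, humidified | Detection: Absorbance at 615 nm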
# Yeast growth inh: chemicals that inhibit yeast BB579 growth in restrictive medium (lifespan-shortening candidates); 0.51% of 140,000 active; inhibition, % at 10 µM; S. cerevisiae BB579 growth, OD615, 48 h;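 active = inhibition above a set limit, 3 SD over the mean compound inhibition, cut at about 44% in these data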
#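 System: DeaD yeast strain BB579; buffer or medium: CSMM-D dextrose restrictive medium; technique: OD at 615 nm; schedule: 4 h cell preincubation, 48 h compound exposure, 30 °C humidified; doses: single 10 µM dose; controls: amphotericin B 10 µg/mL, positive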
# PostGolgi ctrl: yeast control strain growth, post-Golgi counter-screen | inhibition, % at 10 µM | 5% of 98,000 active | efflux-deficient yeast background strain, growth absorbance A615, 16 h | AID 738
# PostGolgi yeast: growth inhibition of a yeast mutant, post-Golgi transport screen; post-Golgi transport phenotypic cell assay; inhibition, % at 10 µM; 0.9% of 98,000 active; AID 739;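 note: yeast cells grown in 1536-well plates; yeast grown about 18 h at 30C before absorbance read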
# The depositor's hits bear a star; / = no result given. Shown is part of a subset that was picked to be rich in hits. Cut-off read from the data, not from the text of the source, unless noted: active = inhibition above about 30%; inactive = the rest.
SMILES,Yeast lifespan up,Yeast growth inh,PostGolgi ctrl,PostGolgi yeast
O=C1CC(N2CCC(Cc3ccccc3)CC2)C(=O)N1CCc1ccccc1 (centres undefined),-6,-23,23,-3
CCCS(=O)(=O)N1CCCC(C(=O)NCCCN(CC)c2cccc(C)c2)C1 (centres undefined),-22,-42,31*,13
O=C(Nc1ncnc2sc3c(c12)CCCCC3)c1ccc(F)cc1,-5,-23,8,2
CNc1nc(Nc2ccc(Br)cc2)nc(N)c1[N+](=O)[O-],-4,-39,/,/
Cc1c(C(=O)NNS(=O)(=O)c2ccccc2)sc(=S)n1C,1,-38,/,/
Cc1ccc(F)c(NC(=O)C2CCCCC2C(=O)O)c1 (centres undefined),-17,-4,-9,5
CCOC(=O)N1CCN(C(=O)CSCC(=O)Nc2nc(-c3ccc(C)cc3)cs2)CC1,11,5,-2,4
COc1cccc(-c2cc(C(=O)N3CCN(C(c4ccccc4)c4ccccc4)CC3)no2)c1,1,-29,1,38*
O=C(CSc1nc2c(sc3ccccc32)c(=O)n1Cc1ccccc1)NCC1CCCO1 (centres undefined),-3,-24,5,-2
COc1ccc(/C=N/Nc2ccccc2)cc1Cn1nc(C)c([N+](=O)[O-])c1C,-1,-66,3,-1
CCOc1cc(-c2c(C#N)c(N)nc3c2CCc2ccccc2-3)ccc1O,1,-30,/,/
CCCn1c(-c2cccnc2Cl)nc2cc(Cl)c(Cl)cc21,-13,-40,43*,-14
O=C1NN(c2ccccc2)C(=O)/C1=C/c1cccs1,20,-37,/,/
CCc1ccccc1NC(=O)c1ccoc1C,-31,-8,37*,14
S=c1[nH]nc(CSc2nc3ccccc3s2)n1Cc1ccccc1,29,-47,34*,-7
C/C(=C/C(=O)N1CCc2ccccc21)C(=O)O,1,10,/,/
CCCSc1nnc(NC(=O)c2nc(SC)ncc2Cl)s1,1,-50,35*,3
Cc1noc(NS(=O)(=O)c2ccc(NC(=O)CSc3nc4ccccc4s3)cc2)c1C,-9,-28,33*,-3
Cc1ccc(C(=O)/C=C/Nc2cccc([N+](=O)[O-])c2)o1,-3,-42,/,/
CC(C)(C)c1ccc(C2C3=C(CCCC3=O)NC3=C2C(=O)c2ccccc23)cc1 (centres undefined),-9,-45,32*,-18
COc1ccc2c(c1)C(C)CC(C)(C)N2C(=O)NC1CCCCC1 (centres undefined),27*,-40,/,/
CCCCN(C(=O)CSc1nnc(-c2ccccc2OC)n1C)c1c(N)n(Cc2ccccc2)c(=O)[nH]c1=O,3,-23,/,/
Cc1ccccc1NC(=O)c1ccc(-c2ccc(Cl)cc2Cl)o1,-1,-19,54*,-1
COc1ccc(-c2c(NC(=O)c3ccco3)n(C)c3ccccc3c2=O)cc1,-6,4,0,-5
CC1(NC(=O)CC[N+](C)(C)CCO)CS(=O)(=O)CC1S(=O)(=O)[O-] (centres undefined),-7,-6,/,/
SMILES,Yeast lifespan up,Yeast growth inh,PostGolgi ctrl,PostGolgi yeast
O=C(N/N=C/c1ccccc1)c1sccc1OCc1ccc(F)cc1,-26,-19,68*,0
Cc1ccc(SCc2[nH]nc3c2C2(C(=O)Nc4ccc([N+](=O)[O-])cc42)C(C#N)=C(N)O3)cc1 (centres undefined),-8,-35,36*,-4
CCCn1c(=O)c2ccccc2n2c(SCC(=O)c3ccc(CC)cc3)nnc12,-11,-2,7,-6
CC(/C=N/n1c(C2CCCCC2)n[nH]c1=S)=C\c1ccccc1,-20,-52,44*,4
CC(=C1C(=O)c2ccccc2C1=O)N1CCN(C/C=C/c2ccccc2)CC1,57*,-2,12,-1
Cc1ccc(-c2cc3nc(C)cc(NCc4ccco4)n3n2)cc1,-26,-69,33*,8
O=C(COc1ccc2c(c1)OCO2)NC12CC3CC(CC(C3)C1)C2,-5,-47,36*,-9
Cc1cc(Cl)ccc1N=c1ssnc1Cl,-13,63*,23,7
Clc1ccc(Cn2cc(/C=N/n3cnnc3)c3ccccc32)c(Cl)c1,-4,-45,32*,-1
COc1ccc([C@H]2[C@H](C(=O)C(C)(C)C)N3N=Cc4ccccc4C3[C@]23N=C(c2ccccc2)OC3=O)cc1 (some centres undefined),-7,-36,1,12
O=C(CCN1C(=O)c2ccccc2C1=O)N1CCC(c2ccccc2)C1 (centres undefined),-6,-19,32*,-23
Cc1ccccc1Cc1c(C)nc2c(C(=O)NCc3ccc4c(c3)OCO4)cnn2c1C,-1,-26,20,-2
Cc1cccc(NC(=S)N2CCC(N(C)CC3CCCO3)CC2)c1C (centres undefined),-2,-27,32*,-16
CC(C)CNC(=O)/C=C/c1cccs1,0,-10,/,/
CCOC(=O)c1c(-c2ccccc2)nc2ccc(C)cn12,-15,12,31*,-36
COC(=O)c1cc(=O)n(-c2ccc(F)cc2)c(=Nc2ccc(F)cc2)s1,29*,-32,/,/
Cn1c(-c2ccc(F)cc2)cnc1NCc1ccc(F)cc1,9,-59,2,-1
COc1ccc(S(=O)(=O)Nc2nnc(CC(C)C)s2)cc1,34,-30,1,3
CC(NC(=O)c1ccccc1)c1ccc(F)cc1 (centres undefined),-3,-1,/,/
CCOC(=O)/C(=C\c1ccccc1)C(=O)c1cc(C(C)=O)c(Nc2ccccc2)s1,-3,-22,60*,19
CC(C)=CC[N+]1(C)CCCCC1,4,-23,/,/
O=C(O)c1ccccc1C(=O)Nc1ccccc1,-8,-64,40*,-1
CN(C(=O)/C(N=Nc1cccc(C(F)(F)F)c1)=C(\O)C(F)(F)F)c1ccccc1,15,-49,38*,4
Cc1sc2nc(SCc3nnc(-c4cccs4)o3)n(C3CCCC3)c(=O)c2c1C,-3,-61,30*,26
COC(=O)c1cccc(NC(=O)CSc2ncn[nH]2)c1,-7,-20,-13,-4
SMILES,Yeast lifespan up,Yeast growth inh,PostGolgi ctrl,PostGolgi yeast
COc1cc(C2C3=C(CC(C)(C)CC3=O)OC(N)=C2[N+](=O)[O-])ccc1O (centres undefined),-5,-14,/,/
CC(C)c1ccc2c(c1)C(c1ccc(N3CCOCC3)cc1)=NNC(c1cccs1)=N2,1,-34,42*,-1
CCn1cc(S(=O)(=O)CC(=O)Nc2ccc(OC)cc2)c2ccccc21,-1,-6,-6,3
COc1ccc([N+](=O)[O-])cc1NC(=O)C(C)Sc1nc(C)c(C)c(C)n1 (centres undefined),3,3,/,/
FC(F)(F)c1nc(-c2cccs2)ncc1-c1nnnn1-c1ccc(Cl)cc1,0,-50,53*,21
COc1ccc(OC)c(NC(=O)CN2CCC(C(=O)c3ccc(C)cc3)CC2)c1,-7,-65,35*,-2
CCOC(=O)C1CCCN(CC(=O)Nc2c(C(=O)OC)[nH]c3ccc(Br)cc23)C1 (centres undefined),-10,-43,56*,1
O=C(CSc1nnc(COc2ccccc2)n1-c1ccccc1)c1cccs1,-6,-39,41*,-2
Nc1ccc(C(=O)OCC(=O)Nc2ccc3c(c2)OCO3)cc1[N+](=O)[O-],-1,98*,/,/
COc1ccc(CNC(=O)CN(Cc2ccccc2)S(=O)(=O)c2ccc(Cl)cc2)cc1,-15,-29,28,2
O=c1cc(-c2c(F)c(F)c(F)c(F)c2F)oc2ccccc12,-14,6,8,3
